Data from ChEMBL document CHEMBL1139111, “Structure-activity relationship studies on quorum sensing ComX(RO-E-2) pheromone” (Bioorg Med Chem Lett, 2007).
*1 amine or outer side, *2 acyl side, *3 side chain or, on linkers, in order; H or OH if unused. Where a SMILES comes first, the peptide text is derived from it. [ ]: non-standard residue; d: D form. X1 = CC(C)=CCC/C(C)=C\C[C@@]12c3ccccc3N[C@@H]1N([*:1])C[C@@H]2C(=O)[*:2]

Columns and labels:
Bacillus subtilis = assay: Activity at beta-galactosidase in Bacillus subtilis relative to ComXRO-E-2; design: concentration or dose not given beside the values
Method in brief: (§1)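 B. subtilis tester strain carrying an srfA-lacZ fusion that responds to added pheromone. Overnight culture diluted 100-fold, added to sample solution, incubated 37 °C, 5 h, 150 rpm. β-Galactosidase measured with o-nitrophenyl-β-D-galactopyranoside at 30 °C, read at 420 nm. Analogs tested at concentrations up to 300 nM.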

[1] = Activity at beta-galactosidase in Bacillus subtilis; method in brief: as §1

Activity (Bacillus subtilis) [%]	EC50 [1] [nM]	Compound
100	3	CC[C@H](C)[C@H](NC(=O)[C@@H](C)N)C(=O)N[C@@H](Cc1ccccc1)C(=O)N1C[C@H](C(=O)N[C@@H](CCC(=O)O)C(=O)N[C@@H](CCC(N)=O)C(=O)O)[C@]2(C/C=C(/C)CCC=C(C)C)c3ccccc3N[C@H]12
95	10	CC(C)=CCC/C(C)=C\C[C@@]12c3ccccc3N[C@@H]1N(C(=O)[C@H](Cc1ccccc1)NC(=O)[C@H](C)NC(=O)CN)C[C@@H]2C(=O)N[C@@H](CCC(=O)O)C(=O)N[C@@H](CCC(N)=O)C(=O)O (H-GAF[X1]EQ-OH)
15	> 300	CC(C)=CCC/C(C)=C\C[C@@]12c3ccccc3N[C@@H]1NC[C@@H]2C(=O)N[C@@H](CCC(=O)O)C(=O)N[C@@H](CCC(N)=O)C(=O)O
100	1	CC[C@H](C)[C@H](NC(=O)CNC(=O)[C@H](C)N)C(=O)N[C@@H](Cc1ccccc1)C(=O)N1C[C@H](C(=O)N[C@@H](CCC(=O)O)C(=O)N[C@@H](CCC(N)=O)C(=O)O)[C@]2(C/C=C(/C)CCC=C(C)C)c3ccccc3N[C@H]12 (H-AGIF[X1]EQ-OH)
55	160	CC[C@H](C)[C@H](N)C(=O)N[C@@H](Cc1ccccc1)C(=O)N1C[C@H](C(=O)O)[C@]2(C/C=C(/C)CCC=C(C)C)c3ccccc3N[C@H]12
80	20	CC[C@H](C)[C@H](N)C(=O)N[C@@H](Cc1ccccc1)C(=O)N1C[C@H](C(=O)N[C@@H](CCC(=O)O)C(=O)O)[C@]2(C/C=C(/C)CCC=C(C)C)c3ccccc3N[C@H]12
60	130	CC[C@H](C)[C@H](NC(=O)CN)C(=O)N[C@@H](Cc1ccccc1)C(=O)N1C[C@H](C(=O)O)[C@]2(C/C=C(/C)CCC=C(C)C)c3ccccc3N[C@H]12
70	8	CC(C)=CCC/C(C)=C\C[C@@]12c3ccccc3N[C@@H]1N(C(=O)[C@@H](N)Cc1ccccc1)C[C@@H]2C(=O)N[C@@H](CCC(=O)O)C(=O)N[C@@H](CCC(N)=O)C(=O)O
100	3	CC[C@H](C)[C@H](NC(=O)CN)C(=O)N[C@@H](Cc1ccccc1)C(=O)N1C[C@H](C(=O)N[C@@H](C)C(=O)N[C@@H](CCC(N)=O)C(=O)O)[C@]2(C/C=C(/C)CCC=C(C)C)c3ccccc3N[C@H]12 (H-GIF[X1]AQ-OH)
90	20	CC[C@H](C)[C@H](NC(=O)CN)C(=O)N[C@@H](C)C(=O)N1C[C@H](C(=O)N[C@@H](CCC(=O)O)C(=O)N[C@@H](CCC(N)=O)C(=O)O)[C@]2(C/C=C(/C)CCC=C(C)C)c3ccccc3N[C@H]12 (H-GIA[X1]EQ-OH)
100	6	CC[C@H](C)[C@H](N)C(=O)N[C@@H](Cc1ccccc1)C(=O)N1C[C@H](C(=O)N[C@@H](CCC(=O)O)C(=O)N[C@@H](CCC(N)=O)C(=O)O)[C@]2(C/C=C(/C)CCC=C(C)C)c3ccccc3N[C@H]12 (H-IF[X1]EQ-OH)
100	1	CC[C@H](C)[C@H](NC(=O)CN)C(=O)N[C@@H](Cc1ccccc1)C(=O)N1C[C@H](C(=O)N[C@@H](CCC(=O)O)C(=O)N[C@@H](CCC(N)=O)C(=O)O)[C@]2(C/C=C(/C)CCC=C(C)C)c3ccccc3N[C@H]12 (H-GIF[X1]EQ-OH)
60	20	CC(C)=CCC/C(C)=C\C[C@@]12c3ccccc3N[C@@H]1N(C(=O)[C@@H](N)Cc1ccccc1)C[C@@H]2C(=O)N[C@@H](CCC(=O)O)C(=O)O
95	20	CC[C@H](C)[C@H](NC(=O)CN)C(=O)N[C@@H](Cc1ccccc1)C(=O)N1C[C@H](C(=O)N[C@@H](CCC(=O)O)C(=O)N[C@@H](C)C(=O)O)[C@]2(C/C=C(/C)CCC=C(C)C)c3ccccc3N[C@H]12 (H-GIF[X1]EA-OH)
80	20	CC[C@H](C)[C@H](NC(=O)CN)C(=O)N[C@@H](Cc1ccccc1)C(=O)N1C[C@H](C(=O)N[C@@H](CCC(=O)O)C(=O)O)[C@]2(C/C=C(/C)CCC=C(C)C)c3ccccc3N[C@H]12 (H-GIF[X1]E-OH)
